Experiments:
KB = experiment: Cytotoxicity against human KB cells; format: functional, cell-based
Summary of the method: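 KB3.1 was one of 12 human lines tested with nano-assembly formulations. Cells were seeded, then exposed after 24 h to 0.1–200 µM in DMEM or RPMI with 10% FBS at 37 °C and 5% CO2 for 72 h. MTS was read at 490 nm after 2–5 h. Six replicates per concentration; IC50 relative to untreated cells.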

Plasma [1] = experiment: Drug metabolism in mouse plasma assessed as 4-HO-IFO level measured after 2 to 24 hrs by HPLC-MS/MS method; format: ADME, cell-free
Summary of the method: (§1)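 Prodrugs, from acetonitrile stocks as bulk form or nano-assemblies, were incubated in mouse plasma at 37 °C for up to 24 h. 4-HO-IFO was trapped as its semicarbazone with semicarbazide (2 M in pH 7.4 buffer). It was quantified alongside the parent by isocratic C18 HPLC-ESI(+)-MS/MS with MRM, using hexamethyl phosphoramide as internal standard, over 50–5000 ng/mL. Results are given in ng/mL.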

[2] = Cytotoxicity against human RMS1 cells after 96 hrs by MTS assay; format: functional, cell-based; details: RMS1, 96 h
Summary of the method: (§2)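 Human Ewing sarcoma A673 and rhabdomyosarcoma RMS-1 cells were grown in DMEM or RPMI with 10% FCS, penicillin and streptomycin at 37 °C under 5% CO2. […] MTS was then added for 2–5 h and absorbance read at 490 nm. Six replicates per concentration; IC50 versus untreated cells.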

Plasma [3] = experiment: Drug metabolism in mouse plasma assessed as 4-HO-IFO release measured after 0.5 hrs by HPLC-MS/MS method; format: ADME, cell-free; summary of the method: as §1
A673 [4] = experiment: Cytotoxicity against human A673 cells after 96 hrs by MTS assay; format: functional, cell-based; details: A673, 96 h; summary of the method: as §2
Plasma [5] = experiment: Drug metabolism in mouse plasma assessed as 4-HO-IFO level measured after 2 hrs by HPLC-MS/MS method; format: ADME, cell-free; summary of the method: as §1
[6] = Cytotoxicity against human RMS1 cells after 72 hrs by MTS assay; format: functional, cell-based; details: RMS1, 72 h; summary of the method: as §2
Plasma [7] = experiment: Drug metabolism in mouse plasma assessed as 4-HO-IFO release measured after 2 hrs by HPLC-MS/MS method; format: ADME, cell-free; summary of the method: as §1
A673 [8] = experiment: Cytotoxicity against human A673 cells after 72 hrs by MTS assay; format: functional, cell-based; details: A673, 72 h; summary of the method: as §2
Plasma [9] = experiment: Drug metabolism in mouse plasma assessed as 4-HO-IFO level measured after 6 hrs by HPLC-MS/MS method; format: ADME, cell-free; summary of the method: as §1
Plasma [10] = experiment: Drug metabolism in mouse plasma assessed as 4-HO-IFO release measured after 4 hrs by HPLC-MS/MS method; format: ADME, cell-free; summary of the method: as §1

Compound | Stability (Plasma [1]) | Drug metabolism (Plasma [5]) | IC50 [6] | IC50 (A673 [8]) | also measured
CO[C@@H]1CCOP(=O)(NCCCl)N1CCCl (some centres not stated) | – | – | – | – | IC50 (KB): 20 µM
CO[C@H]1CCOP(=O)(NCCCl)N1CCCl (some centres not stated) | – | – | – | – | IC50 (KB): 22 µM
CC(C)CCCC(C)CCOC1CCOP(=O)(NCCCl)N1CCCl (configuration not stated) | Stable | metabolite_detected | – | – | IC50 [2]: 11.3 µM; Drug metabolism (Plasma [3]): 200 ng/mL; IC50 (A673 [4]): 24.5 µM
COC1CCOP(=O)(NCCCl)N1CCCl (mixture of isomers) | – | metabolite_detected | 3.8 µM | 1.5 µM | Drug metabolism (Plasma [7]): 1250 ng/mL; Drug metabolism (Plasma [9]): metabolite_detected
CCCCCOC1CCOP(=O)(NCCCl)N1CCCl (mixture of isomers) | – | – | 5.3 µM | 17.7 µM | –
CC(C)=CCC/C(C)=C/COC1CCOP(=O)(NCCCl)N1CCCl (mixture of isomers) | Stable | metabolite_detected | 9.3 µM | 25.3 µM | Drug metabolism (Plasma [10]): 350 ng/mL
CC(C)=CCC/C(C)=C/CC/C(C)=C/COC1CCOP(=O)(NCCCl)N1CCCl (mixture of isomers) | Stable | metabolite_detected | – | – | Drug metabolism (Plasma [3]): 700 ng/mL

From ChEMBL document CHEMBL3393029, “Preactivated oxazaphosphorines designed for isophosphoramide mustard delivery as bulk form or nanoassemblies: synthesis and proof of concept” (J Med Chem, 2015)
